Results gathered from unrelated publications.
Lines come from different studies, so protocols differ.
Effect on: cell growth or viability

Structure (SMILES)	cell line	assay	setting	IC50
N[C@@H](CC(=O)N1CCN(C(c2ccc(F)cc2)c2ccc(F)cc2)CC1)C(=O)N1Cc2ccccc2C1	TF-1	ATP luminescence	48 h	28.8 µM
COC(=O)CN=c1scc(-c2ccccc2)n1-c1ccc(OC)cc1	PANC-03-27	MTT	72 h	11.5 µM
COc1ccc(C[C]2([Ti+2][C]3(Cc4ccc(OC)cc4)C=CC=C3)C=CC=C2)cc1.[Cl-].[Cl-]	HEK-293T	XTT	24 h	> 200 µM
Cc1cc(Nc2ncc(Cl)c(Nc3ccccc3S(=O)(=O)C(C)C)n2)c(OC(C)C)cc1C1CCNCC1	human Myoblast	–	72 h	1.84 µM
COC1=C2C[C@@H](C)C[C@H](OC)[C@H](O)[C@@H](C)/C=C(\C)[C@H](OC(N)=O)[C@@H](OC)/C=C\C=C(/C)C(=O)NC(=CC1=O)C2=O	A-431	MTT	–	0.048 µM
Cc1ccc2nc(-c3ccccc3O)[nH]c2c1	HepG2	MTT	48 h	26.1 µM
COc1cc(Nc2nccc(-c3cnn4nc(OC)ccc34)n2)cc(C(F)(F)F)c1	M-07e	ATP luminescence	–	0.11 µM
COc1cccc2c1C(=O)c1c(O)c3c(c(O)c1C2=O)C[C@@](O)(C(=O)CO)C[C@@H]3O[C@H]1C[C@H](N)[C@H](O)[C@H](C)O1	NCI-H292	WST-1	72 h	0.03 µM
COC(=O)CN=c1scc(-c2ccccc2)n1-c1ccc(C)cc1	PANC-03-27	MTT	72 h	10.8 µM
CCN(c1nc(N)c(C(=O)N=C(N)N)nc1Cl)C(C)C	A-431	MTT	3 h	160 µM
COc1ccc(Oc2ccccc2NC(=O)CNC(=O)c2cccc3ccccc23)cc1	SK-N-AS	–	–	0.091 µM
Cc1cc(NC(=O)c2cccc3cc(-c4cccc5[nH]nc(N)c45)ccc23)ccc1F	D283	CCK-8	72 h	> 20 µM
COc1cccc(Oc2ccccc2NC(=O)CNC(=O)c2cccc3ccccc23)c1	SK-N-BE(2)-C	–	–	0.236 µM
O=C(O)c1ccc(NC(=O)c2cc3cc(Cl)ccc3[nH]2)cc1	SK-N-BE(2)-C	MTT	–	21 µM
COc1cc([C@@H]2c3cc4c(cc3[C@@H](O[C@@H]3O[C@@H]5CO[C@@H](C)O[C@H]5[C@H](O)[C@H]3O)[C@H]3COC(=O)[C@H]23)OCO4)cc(OC)c1O	CCD-18Co	MTS	48 h	43.7 µM
[Cl-].[Cl-].[Ti+4].c1cc[cH-]c1.c1cc[cH-]c1	HEK-293T	XTT	24 h	> 200 µM

Structure (SMILES)	cell line	assay	setting	IC50
C[C@H]1Oc2cc(cnc2N)-c2c(nn(C)c2C#N)CN(C)C(=O)c2ccc(F)cc21	A-431	–	–	> 10 µM
COC(=O)CN=c1scc(-c2ccccc2)n1-c1ccccc1[N+](=O)[O-]	PANC-03-27	MTT	72 h	25.5 µM
O=C(c1cc(O)c(O)c(O)c1)c1cc2cc(-c3ccc(CO)cc3)ccc2o1	HEK-293T	ATP luminescence	72 h	1 µg/mL
CC(C)C[C@H](NC(=O)[C@H](Cc1ccccc1)NC(=O)c1cnccn1)B(O)O	M-07e	ATP luminescence	–	0.0053 µM
O=C1/C(=C/c2cc(O)c(O)c(O)c2)Oc2ccccc21	HEK-293T	ATP luminescence	24 h	23 µg/mL
COC(=O)CN=c1scc(-c2ccccc2)n1-c1ccc(Cl)cc1	PANC-03-27	MTT	72 h	22.1 µM
CC(=O)c1ccc(-c2ccc3oc(C(=O)c4cc(O)c(O)c(O)c4)cc3c2)cc1	HEK-293T	ATP luminescence	72 h	1.3 µg/mL
C[C@@H](Oc1cc(-c2cnn(C3CCNCC3)c2)cnc1N)c1c(Cl)ccc(F)c1Cl	human Myoblast	–	72 h	1.84 µM
O=C(CNC(=O)c1cccc2ccccc12)Nc1ccccc1Oc1ccc(O)cc1	SK-N-AS	–	–	0.156 µM
COc1cc([C@@H]2c3cc4c(cc3[C@@H](O[C@@H]3O[C@@H]5CO[C@@H](C)O[C@H]5[C@H](O)[C@H]3O)[C@H]3COC(=O)[C@H]23)OCO4)cc(OC)c1O	CCD-18Co	MTS	72 h	42.2 µM
O=C(NCc1ccc(CO)cc1)c1c[nH]c2ccc(Cl)cc12	SK-N-BE(2)-C	MTT	–	17 µM
CC(=O)Oc1ccc2c(c1)C(C)=CC(C)(C)N2Cc1ccccc1	Huh-7	MTT	72 h	25 µM
Cc1[nH]c(/C=C2\C(=O)Nc3ccc(S(=O)(=O)N(C)c4cccc(Cl)c4)cc32)c(C)c1C(=O)N1CCN(C)CC1	human Myoblast	–	72 h	3.85 µM
O=C(c1cc(O)c(O)c(O)c1)c1cc2ccccc2o1	HEK-293T	ATP luminescence	24 h	1.3 µg/mL
O=C(CNC(=O)c1cccc2ccccc12)Nc1ccccc1Oc1ccccc1	SK-N-AS	–	–	0.107 µM
